From ChEMBL document CHEMBL3085670, “Synthesis, biological evaluation and docking studies of 4-aryloxymethyl coumarins derived from substructures and degradation products of vancomycin” (2013)
≈ marks a conversion by molar mass, not a printed value.

How the values were obtained:
Type in all cases: functional
Aspergillus niger [1] = assay: Ratio of fluconazole MIC to compound MIC for Aspergillus niger ATCC 9029 after 24 hrs by broth microdilution method
Candida albicans [2] = assay: Ratio of fluconazole MIC to compound MIC for Candida albicans ATCC 2091 after 24 hrs by broth microdilution method
Aspergillus niger [3] = assay: Antifungal activity against Aspergillus niger ATCC 9029 after 24 hrs by broth microdilution method; settings: ATCC 9029, 24 h
In short: (§1)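 Broth dilution MIC, with fluconazole as the comparator. Each drug was serially diluted tenfold in BHI broth over nine tubes (10^-1 to 10^-9). Each tube received a suspension of stock culture diluted in BHI. Tubes were kept 24 h at 37 °C, and growth was judged by turbidity.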

Candida albicans [4] = assay: Antifungal activity against Candida albicans ATCC 2091 after 24 hrs by broth microdilution method; settings: ATCC 2091, 24 h; in short: as §1
Pseudomonas aeruginosa = assay: Antibacterial activity against Pseudomonas aeruginosa ATCC 25619 after 24 hrs by broth microdilution method; settings: ATCC 25619, 24 h
In short: (§2)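 Broth dilution MIC, with ciprofloxacin as the comparator. Nine […] serial dilutions of each drug (10^-1 to 10^-9) were made in brain heart infusion (BHI) broth. Stock culture was diluted into BHI, and this suspension was added to each dilution tube. Tubes were incubated 24 h at 37 °C, and the MIC was read by turbidity.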

Escherichia coli = assay: Antibacterial activity against Escherichia coli ATCC 25922 after 24 hrs by broth microdilution method; settings: ATCC 25922, 24 h; in short: as §2
Enterococcus faecalis = assay: Antibacterial activity against Enterococcus faecalis ATCC 35550 after 24 hrs by broth microdilution method; settings: ATCC 35550, 24 h; in short: as §2
Staphylococcus aureus = assay: Antibacterial activity against Staphylococcus aureus ATCC 12598 after 24 hrs by broth microdilution method; settings: ATCC 12598, 24 h; in short: as §2

Structure (SMILES)	Ratio (Aspergillus niger [1])	Ratio (Candida albicans [2])	MIC (Aspergillus niger [3]) [µg/mL]	MIC (Candida albicans [4]) [µg/mL]	MIC (Pseudomonas aeruginosa) [µg/mL]	MIC (Escherichia coli) [µg/mL]	MIC (Enterococcus faecalis) [µg/mL]	MIC (Staphylococcus aureus) [µg/mL]
CCOC(=O)C(Cc1ccc(OCc2cc(=O)oc3cc(C)ccc23)cc1)NC(=O)c1ccccc1 (stereo unspecified)	40	80	0.2 (≈ 0.412 µM)	0.2 (≈ 0.412 µM)	100 (≈ 206 µM)	100 (≈ 206 µM)	0.8 (≈ 1.65 µM)	
CCOC(=O)C(Cc1ccc(OCc2cc(=O)oc3c(C)c(C)ccc23)cc1)NC(=O)c1ccccc1 (stereo unspecified)	40		0.2 (≈ 0.4 µM)	0.8 (≈ 1.6 µM)	100 (≈ 200 µM)	100 (≈ 200 µM)	0.2 (≈ 0.4 µM)	100 (≈ 200 µM)
CCOC(=O)C(Cc1ccc(OCc2cc(=O)oc3ccc4ccccc4c23)cc1)NC(=O)c1ccccc1 (stereo unspecified)	40		0.2 (≈ 0.383 µM)	1.6 (≈ 3.07 µM)		100 (≈ 192 µM)	0.4 (≈ 0.767 µM)	
CCOC(=O)c1cc(O)c(OCc2cc(=O)oc3ccc(Cl)cc23)c(O)c1			100 (≈ 256 µM)	100 (≈ 256 µM)	100 (≈ 256 µM)	100 (≈ 256 µM)	0.2 (≈ 0.512 µM)	0.4 (≈ 1.02 µM)
O=C(O)c1cn(C2CC2)c2cc(N3CCNCC3)c(F)cc2c1=O [CIPROFLOXACIN]							2 (≈ 6.04 µM)	2 (≈ 6.04 µM)
CCOC(=O)C(Cc1ccc(OCc2cc(=O)oc3cc(Cl)ccc23)cc1)NC(=O)c1ccccc1 (stereo unspecified)	40		0.2 (≈ 0.395 µM)	50 (≈ 98.8 µM)	100 (≈ 198 µM)		0.2 (≈ 0.395 µM)	
CCOC(=O)C(Cc1ccc(OCc2cc(=O)oc3ccc(OC)cc23)cc1)NC(=O)c1ccccc1 (stereo unspecified)	40	80	0.2 (≈ 0.399 µM)	0.2 (≈ 0.399 µM)	100 (≈ 199 µM)	100 (≈ 199 µM)	0.4 (≈ 0.798 µM)	100 (≈ 199 µM)
CCOC(=O)c1cc(O)c(OCc2cc(=O)oc3c2ccc2ccccc23)c(O)c1			100 (≈ 246 µM)	100 (≈ 246 µM)	100 (≈ 246 µM)	100 (≈ 246 µM)	0.2 (≈ 0.492 µM)	1.6 (≈ 3.94 µM)
CCOC(=O)C(Cc1ccc(OCc2cc(=O)oc3ccc(C)cc23)cc1)NC(=O)c1ccccc1 (stereo unspecified)	40	80	0.2 (≈ 0.412 µM)	0.2 (≈ 0.412 µM)	100 (≈ 206 µM)	100 (≈ 206 µM)	0.8 (≈ 1.65 µM)	100 (≈ 206 µM)
OC(Cn1cncn1)(Cn1cncn1)c1ccc(F)cc1F [FLUCONAZOLE]			8 (≈ 26.1 µM)	16 (≈ 52.2 µM)				
CCOC(=O)c1cc(O)c(OCc2cc(=O)oc3cc(OC)ccc23)c(O)c1			100 (≈ 259 µM)	100 (≈ 259 µM)	100 (≈ 259 µM)	100 (≈ 259 µM)	0.8 (≈ 2.07 µM)	1.6 (≈ 4.14 µM)
CCOC(=O)c1cc(O)c(OCc2cc(=O)oc3c(C)c(C)ccc23)c(O)c1			100 (≈ 260 µM)	100 (≈ 260 µM)	100 (≈ 260 µM)	100 (≈ 260 µM)	0.2 (≈ 0.52 µM)	0.2 (≈ 0.52 µM)
CCOC(=O)c1cc(O)c(OCc2cc(=O)oc3cc(C)ccc23)c(O)c1			100 (≈ 270 µM)	100 (≈ 270 µM)	100 (≈ 270 µM)	100 (≈ 270 µM)	0.2 (≈ 0.54 µM)	12.5 (≈ 33.8 µM)
CCOC(=O)c1cc(O)c(OCc2cc(=O)oc3ccc4ccccc4c23)c(O)c1			100 (≈ 246 µM)	100 (≈ 246 µM)	100 (≈ 246 µM)	100 (≈ 246 µM)	0.2 (≈ 0.492 µM)	0.4 (≈ 0.984 µM)
CCOC(=O)C(Cc1ccc(OCc2cc(=O)oc3ccc(Cl)cc23)cc1)NC(=O)c1ccccc1 (stereo unspecified)	40		0.2 (≈ 0.395 µM)	50 (≈ 98.8 µM)	100 (≈ 198 µM)		0.2 (≈ 0.395 µM)	100 (≈ 198 µM)
CCOC(=O)C(Cc1ccc(OCc2cc(=O)oc3cc(OC)ccc23)cc1)NC(=O)c1ccccc1 (stereo unspecified)	40	80	0.2 (≈ 0.399 µM)	0.2 (≈ 0.399 µM)	100 (≈ 199 µM)	100 (≈ 199 µM)	0.8 (≈ 1.6 µM)	100 (≈ 199 µM)
CCOC(=O)c1cc(O)c(OCc2cc(=O)oc3cc(C)cc(C)c23)c(O)c1			100 (≈ 260 µM)	100 (≈ 260 µM)	100 (≈ 260 µM)	100 (≈ 260 µM)	0.2 (≈ 0.52 µM)	0.8 (≈ 2.08 µM)
CCOC(=O)c1cc(O)c(OCc2cc(=O)oc3ccc(C)cc23)c(O)c1			100 (≈ 270 µM)	100 (≈ 270 µM)	100 (≈ 270 µM)	100 (≈ 270 µM)	0.2 (≈ 0.54 µM)	1.6 (≈ 4.32 µM)
CCOC(=O)C(Cc1ccc(OCc2cc(=O)oc3c2ccc2ccccc23)cc1)NC(=O)c1ccccc1 (stereo unspecified)	40		0.2 (≈ 0.383 µM)	12.5 (≈ 24 µM)	100 (≈ 192 µM)	100 (≈ 192 µM)	0.2 (≈ 0.383 µM)	50 (≈ 95.9 µM)
CCOC(=O)c1cc(O)c(OCc2cc(=O)oc3cc(Cl)ccc23)c(O)c1			100 (≈ 256 µM)	100 (≈ 256 µM)	100 (≈ 256 µM)	100 (≈ 256 µM)	3.12 (≈ 8 µM)	12.5 (≈ 32 µM)
CCOC(=O)c1cc(O)c(OCc2cc(=O)oc3ccc(OC)cc23)c(O)c1			100 (≈ 259 µM)	100 (≈ 259 µM)	100 (≈ 259 µM)	100 (≈ 259 µM)	0.2 (≈ 0.518 µM)	0.8 (≈ 2.07 µM)
CCOC(=O)C(Cc1ccc(OCc2cc(=O)oc3cc(C)cc(C)c23)cc1)NC(=O)c1ccccc1 (stereo unspecified)	40		0.2 (≈ 0.4 µM)	1.6 (≈ 3.2 µM)	100 (≈ 200 µM)	100 (≈ 200 µM)	0.2 (≈ 0.4 µM)	
